From PubChem
RGS4 inh: inhibitors of human RGS4; P49798; HEK293 M3R/RGS4 inducible, Fluo-4 calcium flux; stronger effect = higher value; triggered by carbachol at its EC20; B-score at 10 µM; 310,000 compounds, 0.45% hits; AID 463165;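 active = B-score, a plate-corrected calcium signal, over three deviations above library mean, with baseline fluorescence within five deviations of library mean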;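 note: RGS4 expression induced by doxycycline in cells with stable M3 receptor; B-score is computed from the integrated fluorescence ratio over baseline after carbachol; higher B-score means a larger calcium signal and so more RGS4 inhibition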
Target sequence (P49798 whole entry, looked up): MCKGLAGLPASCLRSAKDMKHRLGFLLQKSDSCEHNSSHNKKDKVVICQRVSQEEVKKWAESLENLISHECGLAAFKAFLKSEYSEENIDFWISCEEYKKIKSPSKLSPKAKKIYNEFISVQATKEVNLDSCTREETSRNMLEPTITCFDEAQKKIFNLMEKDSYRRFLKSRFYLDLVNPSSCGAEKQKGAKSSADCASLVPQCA
MrgX1 antag: blocks BAM8-22 activation of human MrgX1 receptor; Q96LB2; B-score at 10 µM; AID 588676; MRGX1-HEK293 calcium flux, Fluo-4, BAM8-22 antagonism; stronger effect = lower value; 310,000 compounds, 1.3% hits;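 active = calcium-response B-score plate-corrected more than 3 library SD below zero, starting fluorescence within 5 deviations, no agonist response on first addition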;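 note: peak minus trough fluorescence over baseline after final BAM8-22 challenge near maximal dose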
Target sequence (Q96LB2 whole entry, looked up): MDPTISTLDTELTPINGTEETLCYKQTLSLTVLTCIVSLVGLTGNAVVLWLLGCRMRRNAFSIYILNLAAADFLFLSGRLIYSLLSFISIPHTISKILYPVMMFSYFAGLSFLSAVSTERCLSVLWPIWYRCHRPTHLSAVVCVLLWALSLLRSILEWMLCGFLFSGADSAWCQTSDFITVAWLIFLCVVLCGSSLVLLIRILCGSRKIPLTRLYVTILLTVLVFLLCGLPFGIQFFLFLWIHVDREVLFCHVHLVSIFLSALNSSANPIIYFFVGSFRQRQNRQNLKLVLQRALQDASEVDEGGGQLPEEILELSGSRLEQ
RGS4 pot: RGS4 potentiation or activation; HEK293 M3R/inducible RGS4, carbachol calcium flux Fluo4; stronger effect = lower value; B-score at 10 µM; 310,000 compounds, 0.92% hits;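 active = B-score of the integrated calcium signal more than 4 SD below the library mean, with starting fluorescence not abnormally high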;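 note: negative B-score means reduced calcium response which marks RGS4 activation or potentiation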
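System: HEK293 FlpIn-TREx cells, stable M3R, doxycycline-inducible RGS4. Timing: overnight RGS4 induction, 30 min dye load 37 °C, 20 min compound RT. Also added: carbachol, ECmax concentration. Measured by: Fluo4 fluorescence kinetic imaging of calcium. Evaluation: integrated calcium ratio converted to B score.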
MrgX1 agonist: human MrgX1 receptor agonism, primary screen; Q96LB2; MrgX1-HEK293 cells, Fluo-4 calcium fluorescence, agonist mode; stronger effect = higher value; B-score at 10 µM; 310,000 compounds, 0.44% hits; AID 588627;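 active = calcium response B-score plate-corrected fluorescence ratio at least 3 library SD, with starting fluorescence B-score inside 5 SD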
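Material: HEK293 cells stably expressing human MrgX1 receptor | Quantity: 15,000 cells per well | Times: Cells plated overnight, dye loaded 0.5 h 37 °C, 0.5 h room temperature | Measured by: Kinetic Fluo-4 NW fluorescence of intracellular calcium | Control set: Positive and negative controls per plate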
MrgX1 allo act: human MrgX1 positive allosteric modulation, primary screen; Q96LB2; MrgX1-HEK293, Fluo-4 calcium flux, FDSS; stronger effect = higher value; B-score at 10 µM; 310,000 compounds, 0.63% hits;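 active = plate-corrected calcium response at least 3 library SD above typical, normal starting fluorescence, not activating the receptor alone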;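 note: compound read alongside a low EC10 to EC30 dose of BAM8-22 agonist; peak minus trough fluorescence over baseline measured at the second addition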
RGS4 block valid: RGS4 inhibitor validation | 1,700 compounds, 65% hits | HEK293 M3R/RGS4, carbachol calcium Fluo-4 fluorescence; carbachol added at its EC20; 0 = buffer wells, 100 = carbachol control | shares compounds with RGS4 inh | calcium response, % at 10 µM;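 active = duplicate-averaged calcium response above the buffer-only control mean plus 5 SD of those controls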;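 note: integrated fluorescence ratio F max minus min over baseline F0; higher response in RGS4-induced cells means RGS4 inhibition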
M3R Ca ctr: counter-screen for RGS4 inhibitors: effect in non-induced cells. 1,900 compounds, 20% hits. AID 493000. activity (percent), % at 10 µM. HEK293 M3R non-induced, carbachol calcium Fluo-4; submaximal (EC20) carbachol stimulus; buffer wells 0%, carbachol control wells 100%. shares compounds with RGS4 inh; call rule not given here;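 note: RGS4 induction absent so cells express M3R without RGS4; higher means more calcium signal and flags a non-specific hit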
M3R basal Ca ctr: signal in non-induced cells without carbachol, RGS4 inhibitor counter-screen; shares compounds with RGS4 inh; calcium response (agonist-mode artifact), % at 10 µM; AID 493001; HEK293 M3R/RGS4 non-induced, Fluo-4 calcium, no carbachol; normalised: buffer wells 0%, carbachol wells 100%; 1,900 compounds, 22% hits;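 active = duplicate-averaged calcium rise in uninduced cells above buffer wells' mean plus 5 SD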
Active calls of the source: *; i = inactive; . = no result shown. Rows were chosen to be rich in hits. Some 3.5% of all compounds tested hit in one or more screens of this group.

SMILES | RGS4 inh | MrgX1 antag | RGS4 pot | MrgX1 agonist | MrgX1 allo act | RGS4 block valid | M3R Ca ctr | M3R basal Ca ctr
Nc1n[nH]c(C2CC2)c1N=Nc1ccc(Cl)cc1 | 6.99* | i | i | i | i | 6.5%* | i | i
COc1ccc(-c2csc(Nc3cc(C)ccn3)n2)cc1OC | i | i | i | i | i | i | i | i
O=c1[nH]c(NCCCO)nc2c1C1(CCCC1)Cc1ccccc1-2 | 7.28* | i | i | i | i | 31.0%* | i | 29.5%*
COc1cc(C2NC(=O)NC(O)(C(F)(F)F)C2C(=O)c2ccc(Cl)cc2)ccc1O (stereo unspecified) | . | i | . | i | i | . | . | .
Oc1c(Br)cc(Cl)cc1C=Nc1ccc(N2CCOCC2)cc1 | i | i | i | i | i | . | i | 26.0%*
Nc1ccc(CCNc2ncnc3c2ncn3[C@@H]2O[C@H](CO)[C@@H](O)[C@H]2O)cc1 | i | i | i | i | i | . | i | i
Cc1onc(-c2ccccc2)c1NC(=O)N(CCC#N)Cc1cccs1 | i | i | i | i | i | i | i | i
Cc1cccc(NC2=Nc3ccccc3N3C2=Nc2c(c(C)nn2-c2ccccc2)C3c2ccc(O)c(O)c2)c1 (stereo unspecified) | i | i | i | i | i | . | . | .
COc1ccc(OC)c(S(=O)(=O)N2CCCC(C(=O)NCc3ccncc3)C2)c1 (stereo unspecified) | i | i | i | i | i | . | . | .
Cc1ccc(/C=C2\C(=N)N3N=C(CC(=O)N4CCCCC4)SC3=NC2=O)cc1 | i | i | i | i | i | . | . | .
CCOC(=O)[C@H]1[C@H]2COc3cc(OC)ccc3[C@@H]2N2C(=O)N(c3cccc(Cl)c3)C(=O)[C@@]12C | i | i | i | i | i | i | i | i
COc1ccc(CCNC(=O)c2cc3c(=O)n4ccccc4nc3n(C3CCCCC3)c2=N)cc1OC | i | i | i | i | i | . | . | .
CCOC(=O)N1CCN(Cc2nc(N)nc(Nc3ccc(C)cc3C)n2)CC1 | i | i | i | i | i | . | . | .
COc1cc(C2(c3ccc(O)c(OC)c3)C(=O)Nc3c(Br)cc(Br)cc32)ccc1O | i | i | i | i | i | . | i | 34.5%*
COc1cc(C(C(=O)NC2CCCCC2)N(C(=O)Cc2c[nH]c3ccccc23)c2ccc(C)cc2)cc(OC)c1OC (stereo unspecified) | i | i | i | i | i | i | i | i
COc1ccc(-c2nnc(Nc3ccc(OC)c(C(=O)N4CCCCC4)c3)c3ccccc23)cc1 | i | i | i | i | i | . | i | i
CCN1/C(=C/c2ccc3ccccc3[n+]2CCCS(=O)(=O)[O-])C=Cc2cc(C)ccc21 | i | i | i | i | i | . | . | .
COC(C(=O)Nc1ccc(NC(=O)C(OC)c2ccccc2)cc1)c1ccccc1 (stereo unspecified) | i | i | i | i | i | . | . | .
O=C1CCCCC1Sc1nnc(-c2ccc3c(c2)OCO3)o1 (stereo unspecified) | i | i | i | i | i | . | . | .
COc1ccc(OC)c(-c2nc3cc4ccccc4cc3nc2-c2ccccc2)c1 | 6.77* | i | i | i | i | 14.0%* | i | 93.5%*
CC(Nc1nc(-c2cccc(Br)c2)cs1)c1nc2cc(Cl)c(N3CCCCC3)cc2n1CCOCCO (stereo unspecified) | 8.25* | i | i | i | i | 10.0%* | i | i
Cc1ccc(C)c(N(CC(=O)N2CCCCCC2)S(C)(=O)=O)c1 | i | i | i | i | i | . | . | .
O=C1NN(c2ccc(F)cc2)C(=O)/C1=C\c1cnn(-c2ccccc2)c1 | i | i | i | i | i | . | . | .
CCCCCCN1C=CC=C/C1=C\C=C(C#N)C#N | i | i | i | i | i | . | . | .
CC(Nc1nc(-c2ccc(F)cc2)cs1)c1nc2cc(Cl)c(N3CCCCC3)cc2n1CCCO (stereo unspecified) | i | i | i | i | i | . | . | .
SMILES | RGS4 inh | MrgX1 antag | RGS4 pot | MrgX1 agonist | MrgX1 allo act | RGS4 block valid | M3R Ca ctr | M3R basal Ca ctr
CCOC(=O)C(=NCCCN1CCOCC1)NNc1cccc(C(F)(F)F)c1 | i | i | i | i | i | . | . | .
S=c1[nH]nc(-c2ccncc2)n1/N=C/C(Cl)=C\c1ccccc1 | 9.84* | i | i | i | i | 20.5%* | 44.0%* | i
c1csc(C2Nc3cccc4cccc(c34)N2)c1 | 6.13* | i | i | i | i | i | i | i
COc1cc2[nH]c3c(N4CCC(C(N)=O)CC4)ncnc3c2cc1OC | 5.69* | i | i | i | i | i | i | i
CCCc1cc(=O)oc2c3c(cc(OCC(=O)NCCN4CCOCC4)c12)OC(C)(C)CC3 | i | i | i | i | i | . | . | .
CC(C)(C)c1ccc(Cn2nnc3c(=O)[nH]c(C4CCN(C(=O)Cc5cccs5)CC4)nc32)cc1 | 5.38* | i | i | i | i | 27.0%* | i | i
C=CCNc1ncnc2c1ncn2C1OC(CO)C(O)C1O (stereo unspecified) | 4.85* | i | i | i | i | 18.0%* | 67.0%* | i
Cc1cc(NC(=O)c2ccc(N3C(=O)C4C5C=CC(C5)C4C3=O)cc2)no1 (stereo unspecified) | i | i | i | i | i | . | . | .
Cc1ccc(-c2nc3cnccn3c2Nc2c(C)cccc2C)o1 | 6.35* | i | i | i | i | 8.0%* | i | 25.5%*
CCOC(=O)CSC1=NC(=O)/C(=C\c2ccc(OC(C)=O)cc2)S1 | 18.3* | i | i | i | i | 38.0%* | i | 9.0%*
O=C(N/N=C/c1cccnc1)c1cc(Br)ccc1O | i | i | i | i | i | . | . | .
O=C(O)CCC(=O)Nc1sc2c(c1C(=O)Nc1ccccc1)CCCCC2 | 5.46* | i | i | i | i | 7.0%* | 63.5%* | i
Cc1ccc(-c2nn(-c3ccccc3)cc2/C=N/n2c(-c3ccncc3)n[nH]c2=S)cc1 | i | i | i | i | i | i | i | i
CCN1CCN(c2cc(SC(C)C)nc(-c3ccc(OC)cc3)n2)CC1 | i | . | i | . | . | . | . | .
CCOc1ccc(C(=O)CCC(=O)N(CC)CC(=O)NCc2ccc(Cl)cc2)cc1 | i | i | i | i | i | . | . | .
Cc1cc2ccccc2nc1SCC(=O)N1c2ccccc2CC1C (stereo unspecified) | i | i | i | i | i | . | . | .
